Source: PubChem (several laboratories)
Compounds with a hit are over-represented: about 4% of the library has one in this group of screens.
TAAR1 antagonist: antagonists of human TAAR1. CHO RD-HGA16 TAAR1, Fluo-8 calcium fluorescence, antagonist. 360,000 compounds, 1.5% hits. inhibition, % at 3 µM. AID 624466;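 active means inhibition above a per-plate cutoff, the mean inhibition of test compounds on that plate plus 3 SD, cut at about 49% in these data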
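test system = CHO RD-HGA16 cells bearing hTAAR1 | replication = singlicate | controls = DMSO-only wells and EC80 β-PEA-stimulated wells | reagent = EC80 β-phenethylamine stimulus | read-out basis = percent inhibition of PEA-evoked calcium signal, max/basal emission ratio | schedule = seeding 17-24 h prior, 75-min 37 °C, 30-min RT dye loading | signal = kinetic Fluo-8 calcium fluorescence measurement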
NTR1 agonist: activates human neurotensin receptor 1; AID 493036; activation, % at 20 µM; NTR1-U2OS beta-arrestin-GFP spot imaging, agonist mode; 330,000 compounds, 0.17% hits; P30989;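 active means activation at or above 40% of the spot to cytoplasm intensity ratio, with at least 20 cells analyzed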
Target sequence (P30989 whole entry, looked up): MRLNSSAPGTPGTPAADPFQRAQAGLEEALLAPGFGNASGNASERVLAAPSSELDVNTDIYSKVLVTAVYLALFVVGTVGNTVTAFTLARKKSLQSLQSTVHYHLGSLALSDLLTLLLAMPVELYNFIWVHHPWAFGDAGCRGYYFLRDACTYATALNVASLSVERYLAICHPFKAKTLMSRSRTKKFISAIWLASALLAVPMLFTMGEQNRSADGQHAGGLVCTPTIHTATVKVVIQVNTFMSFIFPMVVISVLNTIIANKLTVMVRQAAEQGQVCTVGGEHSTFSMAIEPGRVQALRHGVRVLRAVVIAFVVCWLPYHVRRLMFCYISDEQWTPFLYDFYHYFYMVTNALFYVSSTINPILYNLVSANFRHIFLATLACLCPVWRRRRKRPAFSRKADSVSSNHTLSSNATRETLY
TAAR1 ag: agonists of human TAAR1. Q96RJ0. CHO RD-HGA16 TAAR1, Fluo-8 calcium fluorescence; vehicle wells 0%, saturating PEA agonist 100%. activation, % at 3 µM. 360,000 compounds, 0.99% hits. AID 624467;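 active means activation above the mean activation of all test compounds in the run plus 3 SD, cut at about 38% in these data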
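Repeats: no replicates (n 1) | Material: CHO-derived RD-HGA16 cells with stable Gα16 and human TAAR1 | Technique: Kinetic Fluo-8 calcium fluorescence | Schedule: 17-24 h seeding, 75 min 37 °C dye, 30 min RT | Evaluation: % activation from peak over basal fluorescence ratio, DMSO-to-PEA scaled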
CHO parental Ca: signal in parental CHO cells, OX1R antagonist counter-screen; inhibition, % at 5.6 µM; parental CHO-K1, ATP-induced calcium, Fluo-8 fluorescence; 330,000 compounds, 0.63% hits;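 active means inhibition above that plate's mean sample inhibition plus 3 SD, cut at about 26% in these data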
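Assay system: untransfected parental CHO cell line. Also added: ATP agonist challenge. Dosing: one dose, 5.6 µM nominal. Measured by: Fluo-8 fluorescence. Read-out: % inhibition. Benchmarks: ATP wells versus no-ATP DMSO wells. Repeats: no replicates.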
OX1R antag-1: antagonists of human orexin 1 receptor (OX1R); OX1R-expressing cells, FRET antagonist read-out; O43613; inhibition, % at 6.6 µM; 330,000 compounds, 1.8% hits; AID 485270; in the data active means inhibition mostly above about 38%, no sharp cut-off; inactive means mostly below about 40%
OX1R antag-2: human HCRTR1 antagonism. AID 434989. inhibition, % at 5 µM. 330,000 compounds, 0.43% hits. CHO/OX1R cells, Fluo-8 calcium fluorescence, orexin A. O43613;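 active means inhibition above its plate's threshold, mean inhibition of all tested compounds on the plate plus 3 SD, cut at about 37% in these data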
Each line names hits and unclear results; the compound was inactive in the other large screens.

CCOC(=O)C1=C(COC(=O)c2ccc(C)s2)NC(=O)NC1C (stereo not given)	none
c1ccc(CNc2nc(NCc3ccccc3)c3ccccc3n2)cc1	CHO parental Ca 75, OX1R antag-2 89 (no result: TAAR1 antagonist, TAAR1 ag)
O=C(NCc1ccccc1)C1C(c2ccccc2)=Nc2ccccc2N1C(=O)c1ccncc1 (stereo not given)	none (no result: NTR1 agonist, CHO parental Ca, OX1R antag-1, OX1R antag-2)
c1coc(CN(Cc2ccco2)c2ncnc3c2oc2ccccc23)c1	CHO parental Ca 36 (no result: TAAR1 antagonist, TAAR1 ag)
O=C(c1cccc(F)c1)N1CCCc2ccccc21	none
COC(=O)c1sccc1NC(=O)Nc1cccc(C)c1	none
CSCC[C@H](NC(=O)[C@@H]1CSC2c3ccccc3C(=O)N21)C(=O)NCc1ccco1 (stereo not given in full)	none
CCOC(=O)CN1C(=O)S/C(=C/c2ccc(O)c([N+](=O)[O-])c2)C1=O	OX1R antag-1 56.5
O=C(Nc1ccc(Br)cc1)c1cccc(S(=O)(=O)Nc2cnc3ccccc3c2)c1	CHO parental Ca 42.1
Cc1ccccc1-c1ccc2c(c1)[C@@H]1C[C@H]3[C@@H](CN1CC2)[C@H](C)OC(c1ccccc1)N3C (stereo not given in full)	none (no result: NTR1 agonist, CHO parental Ca, OX1R antag-1, OX1R antag-2)
COc1cccc(COC(=O)Nc2ccccc2)c1OC	none (no result: NTR1 agonist, CHO parental Ca, OX1R antag-1, OX1R antag-2)
Cc1c(NC(=O)/C(C#N)=C/c2ccc(-c3ccccc3Cl)o2)c(=O)n(-c2ccccc2)n1C	OX1R antag-1 75
CC(=O)c1cccc(OCc2cc(C(=O)NCCC3=CCCCC3)no2)c1	none
O=C(C[C@H]1C/C=C\C[C@H](Cc2ccc(F)cc2)C(=O)O[C@@H](c2ccccc2)CNC1=O)N[C@H](CO)Cc1ccccc1	TAAR1 ag 54.6
COc1ccc(NC(=O)c2cc(-c3cc(C)ccc3O)n[nH]2)cc1Cl	OX1R antag-1 71
O=C(/C=C/c1cccs1)c1ccc(N2CCOCC2)cc1	OX1R antag-1 65
Cc1ccc(C)c(-c2cc(C(=O)Nc3nccs3)c3ccccc3n2)c1	TAAR1 antagonist 51
Cc1ccc(N2CCN(S(=O)(=O)c3ccc4c(c3)NC(=O)C(C)C(=O)N4)CC2C)cc1 (stereo not given)	none
CCN(CC)Cc1c(O)ccc2c(-c3ccccc3)cc(=O)oc12	OX1R antag-1 61
COc1ccc(CCNC(=O)CSc2nnc(-c3ccccc3)c3ccccc23)cc1OC	OX1R antag-1 72.7
O=[N+]([O-])c1ccc(S(=O)(=O)NCCc2cn3ccccc3n2)cc1	OX1R antag-1 42
COc1cc(/C=N/NC(=O)c2ccc(N)cc2)ccc1OC(=O)c1cccc(C)c1	none (no result: CHO parental Ca, OX1R antag-1, OX1R antag-2)
O=S(=O)(c1cccc2nsnc12)N1CCNCC1	OX1R antag-1 54.7
CCOc1ncccc1C(=O)Nc1cccc(-c2nc3cccnc3s2)c1	OX1R antag-1 68
c1ccc(CNc2nc(NCCOc3ccccc3)c3sccc3n2)cc1	TAAR1 antagonist 95, TAAR1 ag 59 (no result: NTR1 agonist, CHO parental Ca, OX1R antag-1, OX1R antag-2)
COc1ccccc1NC(=O)c1ccccc1C(=O)Nc1ccccc1OC	none
CN1/C(=C\C(=S)NC(=O)c2cccc(Br)c2)C(C)(C)c2ccccc21	none
COc1cc(CNC2CCCC2)cc(Cl)c1OCc1ccccc1F	TAAR1 ag 39.0
Cc1ccc(Cc2c(-c3cccc(Br)c3)nc3c4ccccc4ccn23)cc1	none (no result: NTR1 agonist, CHO parental Ca, OX1R antag-1, OX1R antag-2)
CC1CCN(CCC(=O)N/N=C/c2ccc([N+](=O)[O-])cc2)CC1	OX1R antag-1 45
Cc1ccc(S(=O)(=O)N2CCN(C(=O)NCc3ccc(C(=O)O)cc3)CC2)cc1	none
CC(=O)N1N=C(c2ccc(C)c([N+](=O)[O-])c2)OC1(C)C	none
Cc1cc(OCC(O)CN(C)C(=O)C(C)Oc2ccccc2)ccc1Cl (stereo not given)	OX1R antag-1 48
O=C(N/N=C/c1cn(-c2ccccc2)nc1-c1cc2ccccc2o1)c1ccncc1	none
CCOC(=O)c1csc(NC(=O)CSc2nnnn2-c2ccc(OCC)cc2)n1	TAAR1 ag 40 (no result: NTR1 agonist, CHO parental Ca, OX1R antag-1, OX1R antag-2)
O=[N+]([O-])c1ccc(CSc2ccccn2)cc1	none
O=C(NC(=S)Nc1cccc(Cl)c1N1CCCCC1)c1ccco1	none (no result: TAAR1 antagonist, TAAR1 ag)
